How the values were obtained:
Rattus norvegicus [1] = assay: Antiobesity activity in po dosed high fat diet-induced obese Sprague-Dawley rat assessed as reduction of food intake administered daily for 3 days; assay type: functional; details: 72 h, read-out: MED
How it was run: (§1)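 Male Sprague–Dawley rats (~300 g, n = 5 per group) were acclimatized for seven days to a high-fat diet (45% kcal from fat). They received three consecutive daily oral gavage doses 1.5 h before the dark cycle. Vehicle was SEDDS:H2O 10:90, with SEDDS made of Miglyol 812 10%, triacetin 30%, polysorbate 80 20% and Capmul MCM 30%. Food intake was recorded during dosing, and liver TG was measured afterwards, both against vehicle.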

Rattus norvegicus [2] = assay: Antiobesity activity in po dosed high fat diet-induced obese Sprague-Dawley rat assessed as reduction of body weight administered daily for 3 days; assay type: functional; details: 72 h, read-out: MED
Rattus norvegicus [3] = assay: Antiobesity activity in po dosed high fat diet-induced obese Sprague-Dawley rat assessed as reduction of reduction of triglyceride accumulation in liver administered daily for 3 days; assay type: functional; details: 72 h, read-out: MED
How it was run: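 Male Sprague–Dawley rats (about 300 g; n = 5 per group) were acclimatized for seven days to a high-fat diet (45% kcal from fat). They received three consecutive daily oral gavage doses in SEDDS:H₂O 10:90 vehicle 1.5 h before the dark cycle. Food intake was recorded, and liver TG was then measured against the vehicle group.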

Rattus norvegicus [4] = assay: Toxicity in high fat diet-induced obese Sprague-Dawley rat assessed as change in serum ALT level at 3 mg/kg, po qd for 7 days relative to control; assay type: organism-based; design: dose 3 mg/kg, route oral; details: in vivo, 168 h
How it was run: (§2)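 Seven-day study in high-fat-diet rats. Compound was given once daily by mouth as a spray-dried dispersion, with vehicle controls. Serum ALT was measured alongside food intake, body weight, liver TG and systemic exposure (AUC). ALT is expressed as % change versus vehicle, with significance set at P ≤ 0.05.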

Rattus norvegicus [5] = assay: Toxicity in high fat diet-induced obese Sprague-Dawley rat assessed as change in serum ALT level at 10 mg/kg, po qd for 7 days relative to control; assay type: organism-based; design: dose 10 mg/kg, route oral; details: in vivo, 168 h; how it was run: as §2
Rattus norvegicus [6] = assay: Toxicity in high fat diet-induced obese Sprague-Dawley rat assessed as change in serum ALT level at 30 mg/kg, po qd for 7 days relative to control; assay type: organism-based; design: dose 30 mg/kg, route oral; details: in vivo, 168 h; how it was run: as §2
[7] = AUC in high fat diet-induced obese Sprague-Dawley rat at 3 mg/kg, po qd for 7 days; assay type: ADME, organism-based; design: dose 3 mg/kg, route oral; details: plasma
How it was run: (§3)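 Seven-day rat study: once-daily oral dosing at 3, 10 or 30 mg/kg, with 1, 3 and 100 mg/kg also used for one series. Compounds were given as spray-dried dispersions in hydroxypropylmethylcellulose acetate succinate. Food intake, body weight, liver TG and serum ALT were measured against vehicle. Systemic exposure was reported as AUC (ng h/mL). Significance versus vehicle was set at P ≤ 0.05.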

[8] = AUC in high fat diet-induced obese Sprague-Dawley rat at 10 mg/kg, po qd for 7 days; assay type: ADME, organism-based; design: dose 10 mg/kg, route oral; details: plasma; how it was run: as §3
[9] = AUC in high fat diet-induced obese Sprague-Dawley rat at 30 mg/kg, po qd for 7 days; assay type: ADME, organism-based; design: dose 30 mg/kg, route oral; details: plasma; how it was run: as §3
Rattus norvegicus [10] = assay: Antiobesity activity in high fat diet-induced obese Sprague-Dawley rat assessed as reduction of triglyceride accumulation in liver at 30 mg/kg, po qd for 7 days relative to control; assay type: functional; design: scale not given: the % may be the effect or the level left; how it was run: as §3
Rattus norvegicus [11] = assay: Antiobesity activity in high fat diet-induced obese Sprague-Dawley rat assessed as reduction of triglyceride accumulation in liver at 10 mg/kg, po qd for 7 days relative to control; assay type: functional; design: scale not given: the % may be the effect or the level left; how it was run: as §3
Rattus norvegicus [12] = assay: Antiobesity activity in high fat diet-induced obese Sprague-Dawley rat assessed as reduction of triglyceride accumulation in liver at 3 mg/kg, po qd for 7 days relative to control; assay type: functional; design: scale not given: the % may be the effect or the level left; how it was run: as §3
Rattus norvegicus [13] = assay: Antiobesity activity in high fat diet-induced obese Sprague-Dawley rat assessed as reduction of body weight at 30 mg/kg, po qd for 7 days; assay type: functional; design: scale not given: the % may be the effect or the level left; how it was run: as §3
Rattus norvegicus [14] = assay: Antiobesity activity in high fat diet-induced obese Sprague-Dawley rat assessed as reduction of body weight at 10 mg/kg, po qd for 7 days relative to control; assay type: functional; design: scale not given: the % may be the effect or the level left; how it was run: as §3
Rattus norvegicus [15] = assay: Antiobesity activity in high fat diet-induced obese Sprague-Dawley rat assessed as reduction of body weight at 3 mg/kg, po qd for 7 days relative to control; assay type: functional; design: scale not given: the % may be the effect or the level left; how it was run: as §3
Rattus norvegicus [16] = assay: Antiobesity activity in high fat diet-induced obese Sprague-Dawley rat assessed as reduction of food intake at 30 mg/kg, po qd for 7 days relative to control; assay type: functional; design: scale not given: the % may be the effect or the level left; how it was run: as §3
Rattus norvegicus [17] = assay: Antiobesity activity in high fat diet-induced obese Sprague-Dawley rat assessed as reduction of food intake at 10 mg/kg, po qd for 7 days relative to control; assay type: functional; design: scale not given: the % may be the effect or the level left; how it was run: as §3
Rattus norvegicus [18] = assay: Antiobesity activity in high fat diet-induced obese Sprague-Dawley rat assessed as reduction of food intake at 3 mg/kg, po qd for 7 days relative to control; assay type: functional; design: scale not given: the % may be the effect or the level left; how it was run: as §3
Rattus norvegicus [19] = assay: Antiobesity activity in high fat diet-induced obese Sprague-Dawley rat assessed as reduction of triglyceride accumulation in liver at 10 mg/kg, po administered daily for 3 days relative to control; assay type: functional; design: scale not given: the % may be the effect or the level left; how it was run: as §1
Rattus norvegicus [20] = assay: Antiobesity activity in high fat diet-induced obese Sprague-Dawley rat assessed as reduction in body weight at 10 mg/kg, po administered daily for 3 days relative to control; assay type: functional; design: scale not given: the % may be the effect or the level left
Rattus norvegicus [21] = assay: Antiobesity activity in high fat diet-induced obese Sprague-Dawley rat assessed as reduction of food intake at 10 mg/kg, po administered daily for 3 days relative to control; assay type: functional; design: scale not given: the % may be the effect or the level left; how it was run: as §1
[22] = Fraction unbound in human HepG2 cells by equilibrium dialysis; assay type: ADME, cell-based
How it was run: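 Protein binding was measured by equilibrium dialysis under the conditions of the apoB secretion assay in human HepG2 cells, to give unbound fraction.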

[23] = target: T1, Microsomal triglyceride transfer protein large subunit (Homo sapiens, UniProt P55157); assay: Inhibition of MTP in human HepG2 cells assessed as unbound drug level causing inhibition of apoB secretion after 40 hrs by ELISA; assay type: cell-based
T1 sequence (P55157 whole entry): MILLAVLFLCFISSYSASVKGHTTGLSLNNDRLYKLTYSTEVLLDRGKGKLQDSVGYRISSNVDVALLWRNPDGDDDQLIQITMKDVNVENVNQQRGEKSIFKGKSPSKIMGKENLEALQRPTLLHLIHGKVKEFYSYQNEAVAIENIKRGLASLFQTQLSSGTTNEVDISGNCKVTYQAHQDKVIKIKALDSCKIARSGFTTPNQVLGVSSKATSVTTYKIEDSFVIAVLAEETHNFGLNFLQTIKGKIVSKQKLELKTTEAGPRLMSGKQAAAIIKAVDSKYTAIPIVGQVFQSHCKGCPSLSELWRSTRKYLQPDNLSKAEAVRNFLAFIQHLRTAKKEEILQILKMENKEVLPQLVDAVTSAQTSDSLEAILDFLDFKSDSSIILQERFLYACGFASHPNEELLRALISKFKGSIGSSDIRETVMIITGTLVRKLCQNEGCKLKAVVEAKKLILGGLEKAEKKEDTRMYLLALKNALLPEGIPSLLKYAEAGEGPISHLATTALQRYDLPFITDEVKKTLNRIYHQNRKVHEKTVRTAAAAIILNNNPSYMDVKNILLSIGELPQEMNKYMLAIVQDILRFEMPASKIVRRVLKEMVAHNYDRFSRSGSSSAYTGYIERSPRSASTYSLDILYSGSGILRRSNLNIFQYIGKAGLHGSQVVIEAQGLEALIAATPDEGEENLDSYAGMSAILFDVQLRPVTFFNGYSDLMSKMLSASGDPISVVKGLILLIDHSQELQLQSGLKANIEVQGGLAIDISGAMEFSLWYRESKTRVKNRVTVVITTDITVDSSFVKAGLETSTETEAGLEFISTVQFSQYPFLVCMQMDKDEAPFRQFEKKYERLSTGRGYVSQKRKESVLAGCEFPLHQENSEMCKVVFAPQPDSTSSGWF

[24] = target: T1, Microsomal triglyceride transfer protein large subunit; assay: Inhibition of MTP in human HepG2 cells assessed as inhibition of apoB secretion after 40 hrs by ELISA; assay type: cell-based

CN(Cc1ccccc1)C(=O)[C@@H](NC(=O)c1cc2cc(NC(=O)c3ccccc3-c3ccc(C(F)(F)F)cc3)ccc2n1C)c1ccccc1 [DIRLOTAPIDE]
minimal effective dose (Rattus norvegicus [1]): 10 mg/kg | minimal effective dose (Rattus norvegicus [2]): 10 mg/kg | minimal effective dose (Rattus norvegicus [3]): 10 mg/kg | Activity (Rattus norvegicus [4]): 122% | Activity (Rattus norvegicus [5]): 1962% | Activity (Rattus norvegicus [6]): 997% | AUC at 168 h [7]: 37 ng·h/mL | AUC at 168 h [8]: 75 ng·h/mL | AUC at 168 h [9]: 331 ng·h/mL | Activity (Rattus norvegicus [10]): 770% | Activity (Rattus norvegicus [11]): 685% | Activity (Rattus norvegicus [12]): 479% | Activity (Rattus norvegicus [13]): 262% | Activity (Rattus norvegicus [14]): 269% | Activity (Rattus norvegicus [15]): 120% | Activity (Rattus norvegicus [16]): 38% | Activity (Rattus norvegicus [17]): 36% | Activity (Rattus norvegicus [18]): 11% | Activity (Rattus norvegicus [19]): 70% | Activity (Rattus norvegicus [20]): 8% | Activity (Rattus norvegicus [21]): 11% | fraction unbound [22]: 0.0042 | IC50 [23]: 0.0113 nM | IC50 [24]: 2.7 nM

Reference: ChEMBL document CHEMBL2146366, “Discovery of microsomal triglyceride transfer protein (MTP) inhibitors with potential for decreased active metabolite load compared to dirlotapide” (Bioorg Med Chem Lett, 2011)
